In ChEMBL document CHEMBL3352291, “Synthesis and structure-activity relationship of thiobarbituric acid derivatives as potent inhibitors of urease” (Bioorg Med Chem, 2014):

Test: Inhibition of Bacillus pasteurii urease using urea substrate assessed as reduction in ammonia production after 15 mins by indophenol's method
Set-up: species or system Sporosarcina pasteurii
In short: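 One unit of B. pasteurii urease in buffer containing 100 mM urea, incubated with test compound (added as 1 mM solution) at 30 °C for 15 min. Ammonia was measured by the indophenol method: phenol reagent and alkali reagent were added, and the increase in absorbance at 630 nm was read after 50 min on a plate reader.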

Question: With `O=C1NC(=S)NC(=O)C1=Cc1c(O)ccc2ccccc12` as the compound, how does the IC50 read?
Answer: 21.4 µM

Question: With `Cc1ccccc1C=C1C(=O)NC(=S)NC1=O` as the compound, how does the IC50 read?
Answer: 42.1 µM

Question: With `O=C1NC(=S)NC(=O)C1=Cc1c(Cl)c2cc(Br)ccc2oc1=O` as the compound, how does the IC50 read?
Answer: 62.8 µM

Question: For `COc1cc(C=C2C(=O)NC(=S)NC2=O)c(OC)cc1Br`, which IC50 is on record?
Answer: 43.3 µM

Question: Which IC50 does the source give for `O=C1NC(=S)NC(=O)C1=Cc1cccs1` here?
Answer: 21.5 µM

Question: With `O=C1NC(=S)NC(=O)C1=Cc1ccc(O)c(O)c1` as the compound, how does the IC50 read?
Answer: 1.61 µM

Question: Which IC50 does the source give for `Cc1cccc(C=C2C(=O)NC(=S)NC2=O)n1` here?
Answer: 16 µM

Question: For `COc1ccc(C=C2C(=O)NC(=S)NC2=O)cc1OC`, which IC50 is on record?
Answer: 14.3 µM

Question: With `Cc1ccc(C=C2C(=O)NC(=S)NC2=O)o1` as the compound, how does the IC50 read?
Answer: 18.2 µM

Question: Which IC50 does the source give for `O=C1NC(=S)NC(=O)C1=Cc1ccc(O)c(O)c1O` here?
Answer: 25.2 µM

Question: Which IC50 does the source give for `NC(N)=S` [THIOUREA] here?
Answer: 21 µM

Question: For `CCOc1ccc(C=C2C(=O)NC(=S)NC2=O)cc1`, which IC50 is on record?
Answer: 29.4 µM

Question: For `COc1cc(Br)c(C=C2C(=O)NC(=S)NC2=O)cc1OC`, which IC50 is on record?
Answer: 47.3 µM

Question: With `COc1cccc(C=C2C(=O)NC(=S)NC2=O)c1O` as the compound, how does the IC50 read?
Answer: 19.2 µM

Question: For `O=C1NC(=S)NC(=O)C1=Cc1c[nH]c2ccccc12`, which IC50 is on record?
Answer: 171 µM

Question: Which IC50 does the source give for `Nc1ccccc1C=C1C(=O)NC(=S)NC1=O` here?
Answer: 32.3 µM

Question: For `O=C1NC(=S)NC(=O)C1=Cc1ccc(C=C2C(=O)NC(=S)NC2=O)cc1`, which IC50 is on record?
Answer: 6.7 µM

Question: With `COc1cc(C=C2C(=O)NC(=S)NC2=O)cc(I)c1O` as the compound, how does the IC50 read?
Answer: 42.5 µM

Question: With `O=C1NC(=S)NC(=O)C1=Cc1ccc(O)cc1O` as the compound, how does the IC50 read?
Answer: 32.1 µM

Question: For `COc1ccc(C=C2C(=O)NC(=S)NC2=O)cc1O`, which IC50 is on record?
Answer: 22.8 µM

Question: With `CN(C)c1ccc(C=C2C(=O)NC(=S)NC2=O)cc1` as the compound, how does the IC50 read?
Answer: 58.5 µM

Question: Which IC50 does the source give for `O=C1NC(=S)NC(=O)C1C=C1c2ccccc2Cc2ccccc21` here?
Answer: 137 µM

Question: With `O=C1NC(=S)NC(=O)C1=Cc1cc(Cl)cc(Cl)c1O` as the compound, how does the IC50 read?
Answer: 50.3 µM

Question: With `O=C1NC(=S)NC(=O)C1=Cc1cc(Br)c(O)c(Br)c1` as the compound, how does the IC50 read?
Answer: 10.6 µM

Question: Which IC50 does the source give for `COc1cc(C=C2C(=O)NC(=S)NC2=O)cc(OC)c1O` here?
Answer: 46.5 µM

Question: For `COc1ccc(O)c(C=C2C(=O)NC(=S)NC2=O)c1`, which IC50 is on record?
Answer: 32.7 µM

Question: For `CSc1ccc(C=C2C(=O)NC(=S)NC2=O)cc1`, which IC50 is on record?
Answer: 18.1 µM

Question: For `O=C1NC(=S)NC(=O)C1=Cc1ccncc1`, which IC50 is on record?
Answer: 16 µM
